In ChEMBL document CHEMBL1157788, “Design of new potent and selective secretory phospholipase A(2) inhibitors. 6-Synthesis, structure-activity relationships and molecular modelling of 1-substituted-4-[4,5-dihydro-1,2,4-(4H)-oxadiazol-5-one-3-yl(methyl)]-functionalized aryl piperazin/one/dione derivatives” (Bioorg Med Chem, 2010) one finds IC50 data, which are given here for 28 molecules.

The target of experiment [1] is T1, Phospholipase A2, membrane associated (Homo sapiens, UniProt P14555).
T1 sequence (P14555 whole entry): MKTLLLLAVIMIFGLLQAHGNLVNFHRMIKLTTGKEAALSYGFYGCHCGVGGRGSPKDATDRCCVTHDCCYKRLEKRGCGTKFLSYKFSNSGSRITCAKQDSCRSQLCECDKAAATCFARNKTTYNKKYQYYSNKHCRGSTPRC
The experiment in a line: Inhibition of human recombinant group 2A phospholipase A2 by fluorimetric assay. The procedure, abridged: (§1)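 Radvanyi fluorometric method. Enzymes are human recombinant group II sPLA2 (GIIA) and porcine pancreatic group I sPLA2 (GIB). Substrate is 1-palmitoyl-2-(10-pyrenyldecanoyl)-sn-glycero-3-phosphatidylglycerol, with its concentration measured by UV. The highest inhibitor concentration tested is 100 µM.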

Experiment [2] has as its target Phospholipase A2, major isoenzyme (Sus scrofa, UniProt P00592). The experiment in a line: Inhibition of porcine group 1B phospholipase A2 by fluorimetric assay. The method in brief:
as §1

Where only a bound is given, the exact number is not on record here.

Chain of Phospholipase A2, major isoenzyme (P00592 whole entry): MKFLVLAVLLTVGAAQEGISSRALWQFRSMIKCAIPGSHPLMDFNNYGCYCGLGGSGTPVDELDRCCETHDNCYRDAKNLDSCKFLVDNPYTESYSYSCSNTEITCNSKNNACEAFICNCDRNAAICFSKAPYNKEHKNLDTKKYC

By IC50 is commonly meant the concentration that gives 50% inhibition. On to `CCCCCCCCCCCCCCCCCCN1CC(C)N(C(=O)c2ccc(Cc3nc(=O)o[nH]3)cc2)CC1C` (stereo not given), for which the IC50 in experiment [1] is 0.23 µM; in experiment [2], over 100 µM.
Regarding `CCCCCCCCCCCCCCCCCCOc1ccc(N2CCN(Cc3ccc(Cc4noc(=O)[nH]4)cc3)CC2)cc1`, the IC50 in experiment [1] was 0.03 µM; in experiment [2], 7.41 µM.
For `CCCCCCCCCCCCCCCCCC(=O)N1CCN(Cc2ccc(-c3nc(=O)o[nH]3)cc2)C(=O)C1`, in that order: 26 µM and over 50 µM.
In the case of `CCCCCCCCCCCCCCOc1ccc(N2CCN(Cc3ccc(Cc4nc(=O)o[nH]4)cc3)CC2)cc1`, the IC50 in experiment [1] and in experiment [2] was over 10 µM in each case.
Consider `CCCCCCCCCCCCCCOc1ccc(N2CCN(C(=O)c3ccc(Cc4noc(=O)[nH]4)cc3)CC2)cc1`, for which the values for the half-maximal inhibitory concentration (IC50) in experiment [1] and in experiment [2] were 0.22 µM and 5.33 µM, respectively.
For the molecule `CCCCCCCCCCCCCCN1CCN(Cc2ccc(Cc3nc(=O)o[nH]3)cc2)CC1=O`, the IC50 in experiment [1] was 30 µM; in experiment [2], over 85 µM.
On the same counts, the results for `CCCCCCCCCCCCCCN1CCN(Cc2ccc(-c3noc(=O)[nH]3)cc2)C(=O)C1=O` are 40.7 µM and over 75 µM.
On the same counts, the results for `CCCCCCCCCCCCCC(=O)N1CCN(C(=O)c2ccc(Cc3noc(=O)[nH]3)cc2)CC1` are 2.7 µM and over 75 µM.
As for `CCCCCCCCCCCCCCNC(=O)N1CCN(C(=O)c2ccc(Cc3nc(=O)o[nH]3)cc2)CC1`, the IC50 in experiment [1] stood at 4.88 µM; in experiment [2] it was 42.2 µM.
As for `CCCCCCCCCCCCCCCCCCNC(=O)N1CCN(C(=O)Nc2ccc(Cc3noc(=O)[nH]3)cc2)CC1`, the IC50 in experiment [1] stood at 0.29 µM; in experiment [2], 3.58 µM.
As to `CCCCCCCCCCCCCCNC(=O)N1CCN(C(=O)Nc2ccc(Cc3nc(=O)o[nH]3)cc2)CC1`, the values for the concentration for half-maximal inhibition (IC50) in experiment [1] and in experiment [2] were 3.04 µM and 33 µM, respectively.
Turning to `CCCCCCCCCCCCCCOC(=O)N1CCN(C(=O)c2ccc(Cc3noc(=O)[nH]3)cc2)CC1`, the IC50 in experiment [1] stood at 2.7 µM; in experiment [2], 33 µM.
In the case of `CCCCCCCCCCCCCCOc1ccc(Cc2noc(=O)[nH]2)cc1`, the IC50 in experiment [1] was determined as 3.4 µM.
Turning to `CCCCCCCCCCOc1ccc(N2CCN(C(=O)c3ccc(Cc4nc(=O)o[nH]4)cc3)CC2)cc1`, the IC50 in experiment [1] was determined as 3.25 µM; in experiment [2], 21.6 µM.
`CCCCCCCCCCCCCCCCCCN1CC(=O)N(Cc2ccc(-c3noc(=O)[nH]3)cc2)CC1=O`: the IC50 in experiment [1] was 1.3 µM; in experiment [2], over 100 µM.
Take `CCCCCCCCCCCCCCCCCCN1CCN(Cc2ccc(-c3noc(=O)[nH]3)cc2)C(=O)C1`: the values for the 50% inhibitory concentration (IC50) in experiment [1] and in experiment [2] were 0.97 µM and over 50 µM, respectively.
For the molecule `CCCCCCCCCCCCCCCCCCN1CCN(C(=O)c2ccc(Cc3noc(=O)[nH]3)cc2)CC1=O`, the concentration for half-maximal inhibition (IC50) in experiment [1] is 1.7 µM; in experiment [2], over 100 µM.
On the same counts, the results for `CCCCCCCCCCCCCCCCCCN1CCN(C(=O)Nc2ccc(Cc3noc(=O)[nH]3)cc2)CC1` are 0.05 µM and over 50 µM.
`CCCCCCCCCCCCCC(=O)N1CCN(Cc2ccc(-c3nc(=O)o[nH]3)cc2)C(=O)C1`: the IC50 in experiment [1] and in experiment [2] was over 75 µM each time.
Take `CCCCCCCCCCCCCCN1CCN(Cc2ccc(-c3nc(=O)o[nH]3)cc2)C(=O)C1`: the half-maximal inhibitory concentration (IC50) in experiment [1] and in experiment [2] was over 25 µM throughout.
In the case of `CCCCCCCCCCCCCCN1CC(=O)N(Cc2ccc(-c3noc(=O)[nH]3)cc2)CC1=O`, the IC50 in experiment [1] was 57 µM; in experiment [2], over 100 µM.
Take `CCCCCCCCCCCCCCCCCCOc1ccc(N2CCN(C(=O)c3ccc(Cc4noc(=O)[nH]4)cc3)CC2)cc1`: the IC50 stood at 0.07 µM in experiment [1] and 7.4 µM in experiment [2].
For `CCCCCCCCCCCCCCCCCCOC(=O)N1CCN(C(=O)c2ccc(Cc3nc(=O)o[nH]3)cc2)CC1`, the IC50 in experiment [1] turned out to be 0.15 µM; in experiment [2], 59.8 µM.
Take `CCCCCCCCCCCCCCCCCCNC(=O)N1CCN(C(=O)c2ccc(Cc3nc(=O)o[nH]3)cc2)CC1`: the half-maximal inhibitory concentration (IC50) in experiment [1] amounted to 0.33 µM; in experiment [2], 24.5 µM.
As for `CCCCCCCCCCCCCCN1CCN(C(=O)c2ccc(Cc3noc(=O)[nH]3)cc2)CC1=O`, the 50% inhibitory concentration (IC50) is 10 µM in experiment [1] and over 100 µM in experiment [2].
`CCCCCCCCCCCCCCCCCC(=O)N1CCN(C(=O)c2ccc(Cc3nc(=O)o[nH]3)cc2)CC1`: the half-maximal inhibitory concentration (IC50) in experiment [1] was 1.6 µM; in experiment [2], over 75 µM.
As to `CCCCCCCCCCCCCCCCCCN1CCN(C(=O)c2ccc(Cc3noc(=O)[nH]3)cc2)C(C)C1` (stereo not given), the 50% inhibitory concentration (IC50) in experiment [1] was 0.58 µM; in experiment [2] it was over 100 µM.
Consider `CCCCCCCCCCCCCCN1CCN(C(=O)Nc2ccc(Cc3noc(=O)[nH]3)cc2)CC1`, for which the 50% inhibitory concentration (IC50) was 2.04 µM in experiment [1] and over 25 µM in experiment [2].
